Test results: ChEMBL document CHEMBL1134284, “The biological effects of structural variation at the meta position of the aromatic rings and at the end of the alkenyl chain in the alkenyldiarylmethane series of non-nucleoside reverse transcriptase inhibitors” (J Med Chem, 2001)

Key:
[1] = (§1) Antiviral activity against Ba-L monocyte tropic isolate strain in monocyte; type: functional; conditions: Homo sapiens
Outline: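 Monocytes isolated from hepatitis- and HIV-seronegative donors by Ficoll-Hypaque gradient, cultured 6 days into macrophages, then infected with Ba-L. Medium RPMI 1640 with 10% FBS, 2 mM glutamine, penicillin/streptomycin. Replication read as p24 antigen by ELISA 6 days postinfection. […] Run in triplicate, with AZT as positive control.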

[2] = as §1; type: ADME; conditions: human, monocytes; read-out: TC50 (the source's name)
Outline: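 Monocytes isolated from hepatitis- and HIV-seronegative donors by Ficoll-Hypaque gradient, cultured 6 days, then infected. Medium RPMI 1640 with 10% FBS, 2 mM glutamine, penicillin/streptomycin. Virus replication measured by p24 antigen ELISA 6 days postinfection. […] Run in triplicate, SD within triplicate under 10%; AZT positive control.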

CCRF-CEM [3] = test: Antiviral activity against site directed 4X AZT resistant isolate HIV-1 L100I in CEM cells; type: functional, cell-based, Homo sapiens
Outline: (§2)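 CEM-SS cells infected with low-cytopathicity site-directed RT-mutant NL4-3 clones (A98G, L74V, 4XAZT = D67N/K70R/T215Y/K219Q, 4XAZT/L100I). Replication was quantified by p24 ELISA rather than cytoprotection. […] Triplicate, variation of mean about 10%.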

CCRF-CEM [4] = test: Antiviral activity against site directed 4X AZT resistant isolate HIV-1 in CEM cells; type: functional, cell-based, Homo sapiens; conditions: ccrf-cem
CCRF-CEM [5] = test: Antiviral activity against site directed resistant isolate HIV-1 K101E in CEM cells; type: functional, cell-based, Homo sapiens
CCRF-CEM [6] = test: Antiviral activity against site directed resistant isolate HIV-1 K103N in CEM cells; type: functional, cell-based, Homo sapiens
Outline: (§3)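 CEM-SS cells in RPMI 1640 with 10% heat-inactivated FBS were infected with NL4-3 molecular clones carrying site-directed RT mutations. Cytoprotection from virus-induced syncytial killing was read by MTS/phenazine ethosulfate reduction (A490) 6 days after infection. […] Triplicate, variation of mean about 10%.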

CCRF-CEM [7] = test: Antiviral activity against site directed resistant isolate HIV-1 L100I in CEM cells; type: functional, cell-based, Homo sapiens; outline: as §3
CCRF-CEM [8] = test: Antiviral activity against site directed resistant isolate HIV-1 L74V in CEM cells; type: functional, cell-based, Homo sapiens; outline: as §2
CCRF-CEM [9] = test: Antiviral activity against site directed resistant isolate HIV-1 V106A in CEM cells; type: functional, cell-based, Homo sapiens; outline: as §3
CCRF-CEM [10] = test: Antiviral activity against site directed resistant isolate HIV-1 Y181C in CEM cells; type: functional, cell-based, Homo sapiens; outline: as §3
CCRF-CEM [11] = test: Antiviral activity against site directed resistant isolate HIV-1 Y188C in CEM cells; type: functional, cell-based, Homo sapiens; outline: as §3
CCRF-CEM [12] = test: Antiviral activity against site directed resistant isolates in HIV-1 A98G CEM cells; type: functional, cell-based, Homo sapiens; outline: as §2
CCRF-CEM [13] = test: Antiviral activity against site directed wild-type enzyme isolate HIV-1 NL4-3WT in CEM cells; type: functional, cell-based; conditions: Homo sapiens
Outline: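 Wild-type NL4-3 in CEM-SS cells, measured both by MTS cytoprotection 6 days after infection and by p24 ELISA. The IC50 is the mean of the two methods' values.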

[14] = (§4) Antiviral activity against subtype isolate O strain in PBLs (peripheral blood lymphocytes); type: cell-based; conditions: human, read-out: TC50 (the source's name)
Outline: (§5)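 PBMC from hepatitis- and HIV-seronegative donors isolated by Ficoll-Hypaque gradient and stimulated 3 days with phytohemagglutinin/IL-2 before infection. Medium RPMI 1640 with 10% FBS, 2 mM glutamine, penicillin/streptomycin. Replication read as supernatant reverse transcriptase activity. […] Run in triplicate, SD within triplicate under 10%; AZT positive control.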

[15] = (§6) Antiviral activity against multi drug resistant MDR 769 strain in PBLs (peripheral blood lymphocytes); type: ADME, cell-based; conditions: human, read-out: TC50 (the source's name); outline: as §5
[16] = (§7) Antiviral activity against subtype isolate A strain in PBLs (peripheral blood lymphocytes); type: ADME, cell-based; conditions: human, read-out: TC50 (the source's name); outline: as §5
[17] = (§8) Antiviral activity against subtype isolate B strain in PBLs (peripheral blood lymphocytes); type: ADME, cell-based; conditions: human, read-out: TC50 (the source's name); outline: as §5
[18] = Antiviral activity against subtype isolate C strain in PBLs (peripheral blood lymphocytes); type: ADME, cell-based; conditions: human, read-out: TC50 (the source's name); outline: as §5
[19] = (§9) Antiviral activity against subtype isolate E strain in PBLs (peripheral blood lymphocytes); type: ADME, cell-based; conditions: human, read-out: TC50 (the source's name); outline: as §5
[20] = (§10) Antiviral activity against subtype isolate F strain in PBLs (peripheral blood lymphocytes); type: cell-based; conditions: human, read-out: TC50 (the source's name); outline: as §5
[21] = (§11) Antiviral activity against subtype isolate G strain in PBLs (peripheral blood lymphocytes); type: cell-based; conditions: human, read-out: TC50 (the source's name); outline: as §5
[22] = (§12) Antiviral activity against ROJO virus strain in PBLs (peripheral blood lymphocytes); type: functional, cell-based; conditions: Homo sapiens
Outline: (§13)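 PBMCs isolated from hepatitis- and HIV-seronegative donors by Ficoll-Hypaque gradient and stimulated 3 days with phytohemagglutinin/IL-2. Infected with pediatric low-passage clinical isolates or NIAID subtype isolates, in RPMI 1640 with 10% FBS, 2 mM glutamine, penicillin/streptomycin. Replication read as supernatant reverse transcriptase activity. […] Run in triplicate, with AZT as positive control.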

[23] = (§14) Antiviral activity against SLKA virus strain in PBLs (peripheral blood lymphocytes); type: functional, cell-based; conditions: Homo sapiens; outline: as §13
[24] = (§15) Antiviral activity against TEKI virus strain in PBLs (peripheral blood lymphocytes); type: functional, cell-based; conditions: Homo sapiens; outline: as §13
[25] = (§16) Antiviral activity against WEJO virus strain in PBLs (peripheral blood lymphocytes); type: functional, cell-based; conditions: Homo sapiens; outline: as §13
[26] = as §6; type: functional, cell-based; conditions: Homo sapiens; outline: as §5
[27] = as §7; type: functional, cell-based; conditions: Homo sapiens; outline: as §13
[28] = as §8; type: functional, cell-based; conditions: Homo sapiens; outline: as §13
[29] = (§17) Antiviral activity against subtype isolate D strain in PBLs (peripheral blood lymphocytes); type: functional, cell-based; conditions: Homo sapiens; outline: as §13
[30] = as §9; type: functional, cell-based; conditions: Homo sapiens; outline: as §13
[31] = as §10; type: functional, cell-based; conditions: Homo sapiens; outline: as §13
[32] = as §11; type: functional, cell-based; conditions: Homo sapiens; outline: as §13
[33] = as §4; type: functional, cell-based; conditions: Homo sapiens; outline: as §13
[34] = as §12; type: ADME, cell-based; conditions: human, read-out: TC50 (the source's name); outline: as §5
[35] = as §14; type: ADME, cell-based; conditions: human, read-out: TC50 (the source's name); outline: as §5
[36] = as §15; type: ADME, cell-based; conditions: human, read-out: TC50 (the source's name); outline: as §5
CCRF-CEM [37] = test: Antiviral activity against site directed resistant isolate HIV-1 V179D in CEM cells; type: functional, cell-based, Homo sapiens; outline: as §3
[38] = as §17; type: ADME, cell-based; conditions: human, read-out: TC50 (the source's name); outline: as §5
[39] = as §16; type: ADME, cell-based; conditions: human, read-out: TC50 (the source's name); outline: as §5
cells = conditions: Homo sapiens

Cc1cn([C@H]2C[C@H](N=[N+]=[N-])[C@@H](CO)O2)c(=O)[nH]c1=O [ZIDOVUDINE]
IC50 [1]: 2 nM | CC50 [2]: > 200000 nM | IC50 (CCRF-CEM [3]): 870 nM | IC50 (CCRF-CEM [4]): 82 nM | IC50 (CCRF-CEM [5]): 46 nM | IC50 (CCRF-CEM [6]): 7 nM | IC50 (CCRF-CEM [7]): 6 nM | IC50 (CCRF-CEM [8]): 40 nM | IC50 (CCRF-CEM [9]): 14 nM | IC50 (CCRF-CEM [10]): 80 nM | IC50 (CCRF-CEM [11]): 87 nM | IC50 (CCRF-CEM [12]): 8 nM | IC50 (CCRF-CEM [13]): 17 nM | CC50 [14]: > 170000 nM | CC50 [15]: > 172000 nM | CC50 [16]: > 180000 nM | CC50 [17]: > 200000 nM | CC50 [18]: > 200000 nM | CC50 [19]: > 170000 nM | CC50 [20]: > 200000 nM | CC50 [21]: > 170000 nM | IC50 [22]: 1 nM | IC50 [23]: 1 nM | IC50 [24]: 2 nM | IC50 [25]: 1 nM | IC50 [26]: 25 nM | IC50 [27]: 1 nM | IC50 [28]: 9 nM | IC50 [29]: 7 nM | IC50 [30]: 2 nM | IC50 [31]: 2 nM | IC50 [32]: 2 nM | IC50 [33]: 1 nM | CC50 [34]: > 190000 nM | CC50 [35]: > 190000 nM | CC50 [36]: > 190000 nM | IC50 (CCRF-CEM [37]): 20 nM | CC50 [38]: > 200000 nM | CC50 [39]: > 190000 nM | IC50 (cells): 4 nM
